Experiments:
SF-539 = test: Growth inhibition of human SF539 cells after 48 hrs by sulforhodamine B assay; assay type: functional; conditions: SF-539, 48 h
Procedure, shortened: (§1)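 NCI screen panel. Five 10-fold concentrations from 10^-4 to 10^-8 M. Exposure for the last 48 h of a 72 h incubation. Growth estimated by sulforhodamine B protein assay. GI50 is the concentration giving 50% growth inhibition. Where that level was not reached or was exceeded, the value is given as above or below the highest or lowest concentration tested.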

HOP-62 = test: Growth inhibition of human HOP62 cells after 48 hrs by sulforhodamine B assay; assay type: functional; conditions: HOP-62, 48 h; procedure, shortened: as §1
U-251 = test: Growth inhibition of human U251 cells after 48 hrs by sulforhodamine B assay; assay type: functional; conditions: U-251, 48 h
Procedure, shortened: (§2)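 NCI in vitro panel screen. Compounds tested at five 10-fold dilutions, 10^-4 to 10^-8 M. Cells in 96-well plates were exposed for the last 48 h of a 72 h incubation. Viability/growth was read by sulforhodamine B protein assay. GI50 is the concentration giving 50% growth inhibition. Values beyond the tested range are reported as greater or less than the maximum or minimum concentration.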

M14 = test: Growth inhibition of human M14 cells after 48 hrs by sulforhodamine B assay; assay type: functional; conditions: M14, 48 h; procedure, shortened: as §1
MT4 = test: Antiproliferative activity against human MT4 cells assessed as reduction of growth by MTT assay; assay type: functional, cell-based
Procedure, shortened: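 MT-4 lymphoblastoid T cells (ATCC) in RPMI 1640 with 10% FCS, penicillin/streptomycin, checked for mycoplasma. 1 × 10⁴ mock-infected cells per well with serial dilutions from a 100 mM DMSO stock. Incubated 4 days at 37 °C, viable cells counted by MTT. IC50 versus untreated controls by linear regression. Mean of three separate experiments.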

COLO 205 = test: Growth inhibition of human COLO205 cells after 48 hrs by sulforhodamine B assay; assay type: functional; conditions: COLO 205, 48 h; procedure, shortened: as §1
ACHN = test: Growth inhibition of human ACHN cells after 48 hrs by sulforhodamine B assay; assay type: functional; procedure, shortened: as §1
SNB-75 = test: Growth inhibition of human SNB75 cells after 48 hrs by sulforhodamine B assay; assay type: functional; conditions: SNB-75, 48 h; procedure, shortened: as §2
K562 = test: Growth inhibition of human K562 cells after 48 hrs by sulforhodamine B assay; assay type: functional; conditions: K562, 48 h; procedure, shortened: as §1
OVCAR-3 = test: Growth inhibition of human OVCAR-3 cells after 48 hrs by sulforhodamine B assay; assay type: functional; conditions: OVCAR-3, 48 h; procedure, shortened: as §1
UACC-62 = test: Growth inhibition of human UACC62 cells after 48 hrs by sulforhodamine B assay; assay type: functional; conditions: UACC-62, 48 h; procedure, shortened: as §2
MOLT-4 = test: Growth inhibition of human MOLT4 cells after 48 hrs by sulforhodamine B assay; assay type: functional; conditions: MOLT-4, 48 h; procedure, shortened: as §1
SK-OV-3 = test: Growth inhibition of human SKOV3 cells after 48 hrs by sulforhodamine B assay; assay type: functional; conditions: SK-OV-3, 48 h; procedure, shortened: as §1
SW-620 = test: Growth inhibition of human SW620 cells after 48 hrs by sulforhodamine B assay; assay type: functional; conditions: SW-620, 48 h; procedure, shortened: as §2
SK-MEL-2 = test: Growth inhibition of human SK-MEL-2 cells after 48 hrs by sulforhodamine B assay; assay type: functional; conditions: SK-MEL-2, 48 h; procedure, shortened: as §1
MDA-MB-435 = test: Growth inhibition of human MDA-MB-435 cells after 48 hrs by sulforhodamine B assay; assay type: functional; conditions: MDA-MB-435, 48 h; procedure, shortened: as §1
KM12 = test: Growth inhibition of human KM12 cells after 48 hrs by sulforhodamine B assay; assay type: functional; conditions: KM12, 48 h; procedure, shortened: as §1
NCI-H522 = test: Growth inhibition of human NCI-H522 cells after 48 hrs by sulforhodamine B assay; assay type: functional; conditions: NCI-H522, 48 h; procedure, shortened: as §1
TK-10 = test: Growth inhibition of human TK10 cells after 48 hrs by sulforhodamine B assay; assay type: functional; conditions: TK-10, 48 h; procedure, shortened: as §2
HCT-116 = test: Growth inhibition of human HCT116 cells after 48 hrs by sulforhodamine B assay; assay type: functional; conditions: HCT-116, 48 h; procedure, shortened: as §1
SR = test: Growth inhibition of human SR cells after 48 hrs by sulforhodamine B assay; assay type: functional; procedure, shortened: as §2
BT-549 = test: Growth inhibition of human BT549 cells after 48 hrs by sulforhodamine B assay; assay type: functional; conditions: BT-549, 48 h; procedure, shortened: as §1
SK-MEL-28 = test: Growth inhibition of human SK-MEL-28 cells after 48 hrs by sulforhodamine B assay; assay type: functional; conditions: SK-MEL-28, 48 h; procedure, shortened: as §1
Malme-3M = test: Growth inhibition of human MALME-3M cells after 48 hrs by sulforhodamine B assay; assay type: functional; procedure, shortened: as §1
HT-29 = test: Growth inhibition of human HT-29 cells after 48 hrs by sulforhodamine B assay; assay type: functional; conditions: HT-29, 48 h; procedure, shortened: as §1
HOP-92 = test: Growth inhibition of human HOP92 cells after 48 hrs by sulforhodamine B assay; assay type: functional; conditions: HOP-92, 48 h; procedure, shortened: as §1
SK-MEL-5 = test: Growth inhibition of human SK-MEL-5 cells after 48 hrs by sulforhodamine B assay; assay type: functional; conditions: SK-MEL-5, 48 h; procedure, shortened: as §1
SF-295 = test: Growth inhibition of human SF295 cells after 48 hrs by sulforhodamine B assay; assay type: functional; conditions: SF-295, 48 h; procedure, shortened: as §1
SF-268 = test: Growth inhibition of human SF268 cells after 48 hrs by sulforhodamine B assay; assay type: functional; conditions: SF-268, 48 h; procedure, shortened: as §1
HCT-15 = test: Growth inhibition of human HCT15 cells after 48 hrs by sulforhodamine B assay; assay type: functional; conditions: HCT-15, 48 h; procedure, shortened: as §1
786-0 = test: Growth inhibition of human 786-0 cells after 48 hrs by sulforhodamine B assay; assay type: functional; conditions: 786-0, 48 h; procedure, shortened: as §1
IGROV-1 = test: Growth inhibition of human IGROV1 cells after 48 hrs by sulforhodamine B assay; assay type: functional; conditions: IGROV-1, 48 h; procedure, shortened: as §1
OVCAR-8 = test: Growth inhibition of human OVCAR8 cells after 48 hrs by sulforhodamine B assay; assay type: functional; conditions: OVCAR-8, 48 h; procedure, shortened: as §1
LOX IMVI = test: Growth inhibition of human LOXIMVI cells after 48 hrs by sulforhodamine B assay; assay type: functional; procedure, shortened: as §1
SN12C = test: Growth inhibition of human SN12C cells after 48 hrs by sulforhodamine B assay; assay type: functional; procedure, shortened: as §2
UO-31 = test: Growth inhibition of human UO31 cells after 48 hrs by sulforhodamine B assay; assay type: functional; conditions: UO-31, 48 h; procedure, shortened: as §2
PC-3 = test: Growth inhibition of human PC3 cells after 48 hrs by sulforhodamine B assay; assay type: functional; conditions: PC-3, 48 h; procedure, shortened: as §1
OVCAR-4 = test: Growth inhibition of human OVCAR4 cells after 48 hrs by sulforhodamine B assay; assay type: functional; conditions: OVCAR-4, 48 h; procedure, shortened: as §1
SNB-19 = test: Growth inhibition of human SNB19 cells after 48 hrs by sulforhodamine B assay; assay type: functional; conditions: SNB-19, 48 h; procedure, shortened: as §2
MDA-MB-231 = test: Growth inhibition of human MDA-MB-231 cells after 48 hrs by sulforhodamine B assay; assay type: functional; conditions: MDA-MB-231, 48 h; procedure, shortened: as §1
NCI-H23 = test: Growth inhibition of human NCI-H23 cells after 48 hrs by sulforhodamine B assay; assay type: functional; conditions: NCI-H23, 48 h; procedure, shortened: as §1
EKVX = test: Growth inhibition of human EKVX cells after 48 hrs by sulforhodamine B assay; assay type: functional; procedure, shortened: as §1
HL-60(TB) = test: Growth inhibition of human HL-60(TB) cells after 48 hrs by sulforhodamine B assay; assay type: functional; conditions: HL-60, 48 h
Procedure, shortened: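 NCI 60-cell-line screen protocol: cells exposed to compound at five 10-fold dilutions from 10^-4 to 10^-8 M for the last 48 h of a 72 h incubation. Sulforhodamine B protein assay estimated viability/growth. GI50 (50% growth inhibition) derived; where not reached or exceeded, reported as greater or less than the highest or lowest concentration tested.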

[1] = Growth inhibition of human […] cells after 48 hrs by sulforhodamine B assay; assay type: functional; procedure, shortened: as §1
DU-145 = test: Growth inhibition of human DU145 cells after 48 hrs by sulforhodamine B assay; assay type: functional; conditions: DU-145, 48 h; procedure, shortened: as §1
MCF7 = test: Growth inhibition of human MCF7 cells after 48 hrs by sulforhodamine B assay; assay type: functional; conditions: MCF7, 48 h; procedure, shortened: as §1
NCI-H460 = test: Growth inhibition of human NCI-H460 cells after 48 hrs by sulforhodamine B assay; assay type: functional; conditions: NCI-H460, 48 h; procedure, shortened: as §1
NCI-H322M = test: Growth inhibition of human NCI-H322M cells after 48 hrs by sulforhodamine B assay; assay type: functional; procedure, shortened: as §1
RXF 393 = test: Growth inhibition of human RXF393 cells after 48 hrs by sulforhodamine B assay; assay type: functional; conditions: RXF 393, 48 h; procedure, shortened: as §1
A549 = test: Growth inhibition of human A549 cells after 48 hrs by sulforhodamine B assay; assay type: functional; conditions: A549, 48 h; procedure, shortened: as §1
CAKI-1 = test: Growth inhibition of human Caki1 cells after 48 hrs by sulforhodamine B assay; assay type: functional; conditions: CAKI-1, 48 h; procedure, shortened: as §1
CCRF-CEM = test: Growth inhibition of human CCRF-CEM cells after 48 hrs by sulforhodamine B assay; assay type: functional; procedure, shortened: as §1
T47D = test: Growth inhibition of human T47D cells after 48 hrs by sulforhodamine B assay; assay type: functional; procedure, shortened: as §2

For `N#C/C(=C\N1CCN(C(=O)c2ccco2)C1=S)C(=O)c1ccccc1`, the GI50 (SF-539) was 2.2 µM, the GI50 (HOP-62) was 22 µM and the GI50 (U-251) was 17 µM. For the same compound, the GI50 (M14) was 14.9 µM, the IC50 (MT4) was 3 µM and the GI50 (COLO 205) was 23.2 µM. For the same compound, the GI50 (ACHN) was 16.6 µM, the GI50 (SNB-75) was 68.2 µM and the GI50 (K562) was 5.5 µM. It also gave a GI50 (OVCAR-3) of 18.2 µM, a GI50 (UACC-62) of 12.9 µM and a GI50 (MOLT-4) of 43.7 µM. For the same compound, the GI50 (SK-OV-3) was 37.4 µM, the GI50 (SW-620) was 5.9 µM and the GI50 (SK-MEL-2) was 3.7 µM. For the same compound, the GI50 (MDA-MB-435) was 11 µM, the GI50 (KM12) was 6.5 µM and the GI50 (NCI-H522) was 3.7 µM. It also gave a GI50 (TK-10) of 10.5 µM, a GI50 (HCT-116) of 9.1 µM and a GI50 (SR) of 2.8 µM. The GI50 (BT-549) was 7.8 µM, the GI50 (SK-MEL-28) was 28 µM and the GI50 (Malme-3M) was 30.7 µM. The GI50 (HT-29) was 30.5 µM, the GI50 (HOP-92) was 26.9 µM and the GI50 (SK-MEL-5) was 8.3 µM. For the same compound, the GI50 (SF-295) was 43.6 µM, the GI50 (SF-268) was 31.2 µM and the GI50 (HCT-15) was 5.7 µM. It also gave a GI50 (786-0) of 16.1 µM, a GI50 (IGROV-1) of 19.4 µM and a GI50 (OVCAR-8) of 25.4 µM. The GI50 (LOX IMVI) was 17.9 µM, the GI50 (SN12C) was 8.6 µM and the GI50 (UO-31) was 10.2 µM. It also gave a GI50 (PC-3) of 31.7 µM, a GI50 (OVCAR-4) of 29.8 µM and a GI50 (SNB-19) of 39.7 µM. The GI50 (MDA-MB-231) was 13.7 µM, the GI50 (NCI-H23) was 15.2 µM and the GI50 (EKVX) was 17.8 µM. For the same compound, the GI50 (HL-60(TB)) was 31.5 µM, the GI50 [1] was 5.6 µM and the GI50 (DU-145) was 5 µM. It also gave a GI50 (MCF7) of 4.5 µM, a GI50 (NCI-H460) of 9.5 µM and a GI50 (NCI-H322M) of 23.4 µM. The GI50 (RXF 393) was 4.1 µM, the GI50 (A549) was 22 µM and the GI50 (CAKI-1) was 12.5 µM. For the same compound, the GI50 (CCRF-CEM) was 41.9 µM and the GI50 (T47D) was 7.2 µM.

Source: ChEMBL document CHEMBL1138555, “N-acylated and N,N'-diacylated imidazolidine-2-thione derivatives and N,N'-diacylated tetrahydropyrimidine-2(1H)-thione analogues: synthesis and antiproliferative activity” (Eur J Med Chem, 2009)
